# Most compounds without a hit are left out; they make up all but 1.7% or so of the library.
# Scp-1 inhibitor: inhibitors of human Scp-1 phosphatase | Q9GZU7 | inhibition, % at 20 µM | Recombinant Scp1, phosphopeptide, malachite green phosphate absorbance | hit rate 0.88% among 340,000;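 active = inhibition above about 50% at 20 µM, limit read from the data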
#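 System: truncated SCP-1 phosphatase (76-261aa); medium: Tris acetate buffer pH 5.5 with MgCl2 and Tween-20; incubation: 45 min room-temperature reaction, 5 min colour, 30 min stabiliser; compound: single 20 µM dose, 1% DMSO; reagent: Phosphorylated 17-residue peptide substrate; read-out: % inhibition at 20 µM; technique: colorimetric free-phosphate detection, absorbance 630 nm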
# DNMT1 block: DNMT1 (human) enzyme inhibition; P26358; AID 588458; inhibition (reported as % activation of signal), % at 10 µM; hit rate 0.83% among 360,000; DNMT1 molecular beacon, Hinp1I cleavage, fluorescence; in the data active = inhibition above about 50%
# Target sequence (P26358 504-1616 limits assumed): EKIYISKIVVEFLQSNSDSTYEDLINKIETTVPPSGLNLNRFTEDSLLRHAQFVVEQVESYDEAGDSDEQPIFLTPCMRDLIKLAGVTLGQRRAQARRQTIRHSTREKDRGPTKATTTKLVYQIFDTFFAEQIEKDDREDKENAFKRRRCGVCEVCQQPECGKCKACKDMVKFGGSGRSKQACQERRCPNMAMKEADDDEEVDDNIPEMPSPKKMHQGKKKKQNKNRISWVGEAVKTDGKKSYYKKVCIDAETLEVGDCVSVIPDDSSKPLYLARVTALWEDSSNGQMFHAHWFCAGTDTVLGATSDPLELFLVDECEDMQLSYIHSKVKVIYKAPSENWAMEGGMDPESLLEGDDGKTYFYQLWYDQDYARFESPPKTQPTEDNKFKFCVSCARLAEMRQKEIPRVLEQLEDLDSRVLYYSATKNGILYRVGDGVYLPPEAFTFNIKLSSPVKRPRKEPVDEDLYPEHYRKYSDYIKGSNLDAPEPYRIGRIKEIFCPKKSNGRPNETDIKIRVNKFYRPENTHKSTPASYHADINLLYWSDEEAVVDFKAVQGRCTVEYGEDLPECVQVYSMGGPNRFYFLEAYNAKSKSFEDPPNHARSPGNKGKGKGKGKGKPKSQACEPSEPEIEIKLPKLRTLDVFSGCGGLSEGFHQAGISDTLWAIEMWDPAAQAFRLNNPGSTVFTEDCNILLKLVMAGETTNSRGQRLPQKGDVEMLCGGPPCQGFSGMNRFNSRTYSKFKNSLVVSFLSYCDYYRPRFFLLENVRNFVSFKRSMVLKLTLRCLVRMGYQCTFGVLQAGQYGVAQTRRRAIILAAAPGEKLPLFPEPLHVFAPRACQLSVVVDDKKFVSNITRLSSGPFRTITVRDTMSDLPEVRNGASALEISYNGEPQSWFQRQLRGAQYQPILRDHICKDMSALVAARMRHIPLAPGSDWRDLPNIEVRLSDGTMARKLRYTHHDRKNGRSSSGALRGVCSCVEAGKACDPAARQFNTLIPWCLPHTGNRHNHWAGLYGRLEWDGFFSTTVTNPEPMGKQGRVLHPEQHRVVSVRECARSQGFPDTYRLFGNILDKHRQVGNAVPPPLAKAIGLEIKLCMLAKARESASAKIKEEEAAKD
# SUMO1 PPI mod: alters human SUMO1 binding to SIM partners; P63165; SUMO1 binding to a labelled peptide, TR-FRET, 1 h; inhibition, % at 20 µM; hit rate 0.33% among 360,000; in the data active = inhibition above about 37%
# LMPTP block: blocks human LMPTP phosphatase; P24666; recombinant LMPTP-A, OMFP fluorogenic substrate, fluorescence intensity; inhibition, % at 20 µM; hit rate 0.22% among 360,000; AID 651560;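 active = compounds that cut the enzyme signal by at least half of the control window in the single-dose screen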
#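 Test system: LMPTP-A, protein tyrosine phosphatase of low molecular weight; Input: 0.625 nM enzyme; Incubation: 50 min dark incubation at room temperature; Signal: endpoint fluorescence intensity from OMFP dephosphorylation; Read-out basis: % inhibition versus control wells.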
# STEP inh: STEP (human) phosphatase inhibition; P54829; recombinant STEP, OMFP fluorogenic substrate, fluorescence; inhibition, % at 20 µM; hit rate 0.25% among 360,000;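 active = inhibition at 20 µM, scaled per plate between control wells, above about 37%, limit read from the data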
#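 Also added – OMFP at 25 µM · Test system – STEP tyrosine phosphatase · Technique – FITC-channel fluorescence of OMFP product · Schedule – 20 min at room temperature, dark · Evaluation – control-normalized % inhibition with plate pattern correction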
# Scp-1 conf: Scp-1 (human) inhibition, single-dose confirmed; shares compounds with Scp-1 inhibitor; recombinant SCP-1 catalytic domain, phosphate release, malachite green absorbance; inhibition, % at 20 µM; hit rate 61% among 2,500
# Scp-1 MG ctr: colorimetric interference in Scp-1 counter-screen | apparent inhibition (interference), % at 20 µM | Colorimetric interference counterscreen, malachite green absorbance 630 nm | shares compounds with Scp-1 inhibitor | 2,500 tested, under 10 active;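 also: compounds added after enzyme reaction finished so only phosphate colour detection is probed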
# Scp1 DSF: validation of human Scp-1 inhibitors by thermal shift binding; Recombinant SCP1, Sypro Orange thermal shift Tm; shares compounds with Scp-1 inhibitor; thermal shift relative to vanadate control, % at 40 µM; hit rate 25% among 1,500;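 active = substances whose mean melting-temperature shift, as a percentage of the reference inhibitor's shift, reaches about 5.3%, limit read from the data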
# Beacon interf DR: counter-screen for DNMT1 inhibitors: spectral interference, dose response | shares compounds with DNMT1 block | molecular beacon fluorescence | IC50, µM | 200 tested, under 10 active; call rule not given here
# DNMT1 confirm: DNMT1 inhibition confirmation, single concentration. shares compounds with DNMT1 block. DNMT1 molecular beacon HinP1I cleavage, fluorescence. inhibition, % at 10 µM. hit rate 8% among 2,300;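 active = average inhibition of at least 30% in the single-concentration confirmation test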
# Beacon interf: shows spectral interference in the DNMT1 beacon assay. shares compounds with DNMT1 block. DNMT1 molecular beacon spectral interference counterscreen, fluorescence 485/520. activation (fluorescence interference), % at 10 µM. hit rate 1% among 2,300. AID 602387;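 active = activation of at least 30% at 10 µM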;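 also: DNMT1 catalytic domain with a HinP1I cleavage step and a FAM/dabcyl DNA beacon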
# Numbers stand for hits; - = inactive; . = not tested or not shown.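 The calls were made as follows, unless noted: active = inhibition of at least 30% at 20 µM; inactive = the rest.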
SMILES,Scp-1 inhibitor,DNMT1 block,SUMO1 PPI mod,LMPTP block,STEP inh,Scp-1 conf,Scp-1 MG ctr,Scp1 DSF,DNMT1 confirm,Beacon interf,others
NS(=O)(=O)c1ccc(CNC(=O)/C=C/c2ccco2)cc1,84,90,-,-,-,70,-,-,-,-,
C/C=C(\C)C(=O)Nc1cccc(C2=NOC3(C2)C[C@@H](C(N)=O)N(C(=O)c2ccccc2C(=O)c2ccccc2)C3)c1 (some centres undefined),-,-,-,-,-,.,.,.,.,.,
Cc1ccc([C@@H]2CC=C(C(=O)O)[C@H](c3cccc(Cl)c3)N2S(=O)(=O)c2ccccc2C)cc1,-,-,-,-,-,.,.,.,.,.,
C=CCNc1nc(C(=O)OCC(=O)c2cccc(Br)c2)cs1,57,59,-,-,-,60,-,11,-,-,
O=C(Cn1cnc2scc(-c3cccc([N+](=O)[O-])c3)c2c1=O)NCc1ccco1,78,83,-,-,-,70,-,11,-,-,
O=C(CSc1nccc(=O)[nH]1)N1N=C2/C(=C/c3ccco3)CCCC2C1c1ccco1 (centres undefined),60,76,-,-,-,65,-,-,-,-,
Cc1ccc(CN2C(=O)N/C(=C\c3cccn3-c3cccc(C(=O)O)c3)C2=O)cc1,64,91,-,-,-,57,-,-,-,-,
NC(=O)c1cc(S(=O)(=O)N2CCc3ccccc3C2)cs1,-,-,-,-,-,.,.,.,.,.,
CCCCN1CC(=O)N2[C@H]3c4ccccc4OC[C@@H]3[C@H](C(=O)OCC)[C@]2(C)C1=O,-,-,-,-,-,.,.,.,.,.,
CCc1ccc(/C(C)=N/NC(=O)CNC(=O)/C=C/c2ccco2)cc1,94,92,108,-,-,65,-,-,69,-,Beacon interf DR=-
CSC1=N/C(=C\c2ccc(Br)o2)C(=O)S1,84,101,-,-,-,53,-,-,-,-,
CC(=O)N1C[C@H]2CON(C)[C@H]2C[C@H]1c1cccc(-c2ccccc2C)c1,-,-,-,-,-,.,.,.,.,.,
O=C(NCc1cccc(CNC(=O)C(=O)NCc2ccco2)c1)C(=O)NCc1ccco1,91,91,-,56,-,65,-,-,-,-,
CN1OC[C@@H]2CN(S(=O)(=O)c3cccc(C(F)(F)F)c3)[C@H](c3ccc(N4CCCCC4)cc3)C[C@@H]21,.,-,-,-,-,.,.,.,.,.,
N#C/C(=C\c1cccc(OCC(=O)O)c1)c1nc2ccccc2[nH]1,-,-,-,-,-,.,.,.,.,.,
O=C(CSc1nnc(-c2ccco2)n1Cc1ccccc1)NC(=O)NCc1ccccc1,-,-,-,-,-,.,.,.,.,.,
Cc1ccccc1Nc1nnc(SCC(=O)NC(=O)NCc2ccco2)s1,84,90,-,-,-,61,-,-,-,-,
COc1ccccc1CNC(=O)CSc1ccsc1[N+](=O)[O-],-,-,-,-,-,.,.,.,.,.,
Cc1nn(-c2ccc(F)cc2)c(Cl)c1/C=N/NC(=O)c1cccc(S(=O)(=O)N2CCCC2)c1,50,75,-,-,-,35,-,-,-,-,
CC(=O)Nc1ccc(-n2nnnc2SCC(=O)NC2CCCC2)cc1,-,-,-,-,-,.,.,.,.,.,
Cc1cc(C(=O)NCc2ccc(C(=O)O)o2)c(C)o1,56,78,-,-,-,52,-,-,-,-,
CCN(CC)c1ccc(NC(=O)CCS(=O)(=O)c2ccc(Br)cc2)c(C)c1,82,97,-,-,-,49,-,-,42,-,Beacon interf DR=-
COc1ccc(CCNC(=O)CSc2nnc3c(n2)[nH]c2ccc(F)cc23)cc1OC,-,-,-,-,-,.,.,.,.,.,
NC(=N\N=Cc1ccco1)/C(N)=N/N=Cc1ccco1,62,55,-,-,-,39,-,-,-,-,
CN1CCN(C(=O)c2cc(Br)cn2C)CC1,-,-,-,-,-,.,.,.,.,.,
SMILES,Scp-1 inhibitor,DNMT1 block,SUMO1 PPI mod,LMPTP block,STEP inh,Scp-1 conf,Scp-1 MG ctr,Scp1 DSF,DNMT1 confirm,Beacon interf,others
O=C(Cc1ccccc1)c1ccc(N2CCOCC2)cc1,-,-,-,-,-,.,.,.,.,.,
CC(/C=C/c1ccccc1F)=N\NC(=O)c1ccccc1,-,-,-,-,-,.,.,.,.,.,
Cc1csc(NC(=O)CCn2c(=O)oc3ccccc32)n1,-,-,-,-,-,.,.,.,.,.,
Cc1nnc(-c2ccco2)c2cn(-c3cccc(Br)c3)nc12,-,91,-,-,-,.,.,.,-,-,
Cc1ccc(NC(=O)CN(C)C(=O)c2cccc(-n3cccc3)c2)cc1,91,100,48,-,-,72,-,-,34,-,Beacon interf DR=-
CN(C)C(CNC(=O)c1cc(-c2ccco2)nc2ccccc12)c1ccccc1 (centres undefined),70.1,85.5,-,-,-,55.0,-,12.5,45.7,-,Beacon interf DR=-
CCCCn1c(N)c(N(CCOC)C(=O)c2cc(CC)c(C)s2)c(=O)[nH]c1=O,-,-,-,-,-,.,.,.,.,.,
O=C1CCCC(O)=C1Sc1ccccc1C(=O)O,57,67,-,-,-,37,-,-,-,-,
CC(C)(C)OC(=O)NCCCCCNC(=O)c1[nH]cnc1C(=O)Nc1cc(Br)ccc1F,.,-,-,-,-,.,.,.,.,.,
COc1ccc2c(c1)C(=NNC(=O)c1ccccn1)c1cc(OC)ccc1-2,81,88,-,-,-,62,-,-,-,-,
O=C(Nc1cccc(Cl)c1)c1nc[nH]c1C(=O)NCCCCNC(=O)c1[nH]cnc1C(=O)Nc1cccc(Cl)c1,-,53,-,-,-,.,.,.,-,-,
Cc1nnc(SCC(=O)NC(=O)NCc2ccco2)n1Cc1ccccc1,87,66,-,-,-,63,-,-,-,-,
NS(=O)(=O)c1ccc(NC(=O)c2ccc(-c3ccccc3)cc2)cc1,60,73,-,-,-,66,-,14,-,-,
O=C(c1ccco1)N1CCN(C(=O)c2ccc(-c3ccc([N+](=O)[O-])cc3)o2)CC1,89.8,63.0,74.3,-,-,-,-,.,-,-,
CCN(CC)S(=O)(=O)c1cc(NS(=O)(=O)c2cccc(C(=O)O)c2)ccc1C,-,-,-,-,-,.,.,.,.,.,
Cc1cccn2c(=O)c3cc(C#N)c(=NC(=O)c4ccco4)n(Cc4ccco4)c3nc12,76,61,-,-,-,36,-,10.0,-,-,

# Screens (PubChem)
